An excerpt weighted towards active compounds, which were near 2.6% of everything screened.
miR-122 sensor = miR-122 inhibition in Huh7 cells; AID 602342; 340,000 compounds, 0.3% hits; Huh7 miR-122 Renilla luciferase sensor, 48 h; neutral wells = 0, positive control = 100; activation (reporter increase), % at 12.5 µM;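 active = mean replicate activation score at least 90 and every replicate individually at or above 90; inconclusive = only one of the two criteria met; inactive = neither criterion met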;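 also: higher luciferase means less miR-122 activity so hits act as miR-122 inhibitors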
DENV2 CPE = inhibitors of DENV2 cytopathic effect. AID 651640. DENV2-infected cells, cytopathic effect rescue, plate reader. CPE inhibition, % at 9.99 µM. 350,000 compounds, 1.7% hits; in the data active = CPE inhibition above about 20%, passing the limit was not always enough; inconclusive = no clear call, values can overlap the other calls; tested in BHK-21 cells
GSIS activator = GLuc luminescence reporter in INS-1E cells, primary screen for activators of glucose-dependent secretion of insulin; activation, % at 16.6 µM; AID 743287; 370,000 compounds, 0.61% hits; INS-1E GLuc reporter insulin secretion, 2-3 h;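 active = lowest replicate activation of at least 40%, so every replicate reaches that level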
CFTR F508del cor = correctors of CFTR F508del function in bronchial epithelial cells | CFBE cells, YFP halide quenching; stimulated with forskolin plus potentiator P3; % fluorescence drop versus neutral controls | activity (quench increase), % at 7.58 µM | AID 720511 | 350,000 compounds, 0.36% hits;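 active = mean added fluorescence quench of at least 8% versus neutral control, with both replicates also reaching 8%; inconclusive = only one of the mean or replicate conditions met; inactive = mean below 8% and not both replicates reaching 8%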;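 also: cells transiently co-express mutant CFTR-F508del with the halide-sensitive YFP; corrector assay measuring rescue of mutant channel to the surface after 24 h compound exposure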
ERAP1 HTS inh = ERAP1 (human) enzyme inhibition | recombinant ERAP1, Leu-AMC fluorescence, 60 min | inhibition, % at 10.7 µM | 340,000 compounds, 0.15% hits | AID 652197;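 active = mean replicate inhibition of at least 30%, or all replicates individually reaching that 30% level; inactive = mean below 30% and not every replicate reaching it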
Target sequence (Q9NZ08 whole entry, looked up): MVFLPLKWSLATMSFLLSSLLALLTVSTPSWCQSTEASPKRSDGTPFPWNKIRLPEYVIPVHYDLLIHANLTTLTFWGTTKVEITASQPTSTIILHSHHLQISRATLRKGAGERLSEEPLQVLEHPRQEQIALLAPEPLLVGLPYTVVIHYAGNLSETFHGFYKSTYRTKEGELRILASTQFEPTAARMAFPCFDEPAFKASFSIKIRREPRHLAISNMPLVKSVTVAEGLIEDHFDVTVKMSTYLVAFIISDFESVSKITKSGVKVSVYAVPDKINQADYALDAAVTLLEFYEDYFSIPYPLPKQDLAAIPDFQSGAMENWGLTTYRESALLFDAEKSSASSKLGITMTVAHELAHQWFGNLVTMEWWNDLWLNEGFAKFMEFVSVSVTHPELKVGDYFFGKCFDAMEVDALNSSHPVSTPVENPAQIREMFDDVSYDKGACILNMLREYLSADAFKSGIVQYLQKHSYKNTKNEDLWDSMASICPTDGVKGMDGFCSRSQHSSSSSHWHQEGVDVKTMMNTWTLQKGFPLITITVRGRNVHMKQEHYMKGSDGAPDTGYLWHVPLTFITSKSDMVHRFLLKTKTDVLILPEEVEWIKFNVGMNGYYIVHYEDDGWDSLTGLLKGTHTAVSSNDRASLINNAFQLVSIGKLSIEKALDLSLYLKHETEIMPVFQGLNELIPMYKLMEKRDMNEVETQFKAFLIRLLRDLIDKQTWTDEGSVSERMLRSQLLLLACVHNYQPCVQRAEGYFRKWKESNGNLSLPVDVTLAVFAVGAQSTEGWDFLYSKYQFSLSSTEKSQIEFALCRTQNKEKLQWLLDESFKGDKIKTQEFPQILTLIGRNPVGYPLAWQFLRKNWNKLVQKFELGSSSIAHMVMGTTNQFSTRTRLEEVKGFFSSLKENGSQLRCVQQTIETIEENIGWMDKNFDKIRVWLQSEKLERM
E-selectin induc = E-selectin induction on HUVECs; activation, % at 7.58 µM; HUVEC E-selectin immunofluorescence imaging; normalized: neutral wells 0, TNF-alpha wells 100; 260,000 compounds, 0.37% hits; P16581;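 active = mean E-selectin-positive cell signal at least 10% of the positive control, reached in at least 60% of replicates, without over 20% cell loss; inconclusive = no rule given, readout overlaps actives, possibly toxicity-flagged; inactive = the rest, including those meeting only one limit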
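Assay system: HUVEC, human umbilical vein endothelial cells / Amount: 3,000 HUVEC/well / Controls: TNF-alpha positive control, DMSO neutral control / Compound dosing: single concentration / Medium: EGM-2 over gelatin coat / Evaluation: percent E-selectin-positive cells / Signal: immunofluorescence imaging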
Of the large screens only hits and unclear results are named; the others gave an inactive call.

CO[C@H]1CN(C)C(=O)c2cc(NC(C)=O)ccc2OC[C@H](C)N(C(=O)c2ccncc2)C[C@H]1C	CFTR F508del cor 8.4
COCC#Cc1ccc2c(c1)O[C@@H](CN(C)Cc1ccc3c(c1)OCO3)[C@H](C)CN([C@H](C)CO)S2(=O)=O	DENV2 CPE inconclusive
Cn1c(=O)c2c(nc3n2CC(O)CN3c2ccc(O)cc2)n(C)c1=O (stereo unspecified)	DENV2 CPE 39 (no result: GSIS activator)
COc1ccc(S(=O)(=O)Nc2ccc3c(c2)C(=O)N([C@H](C)CO)C[C@@H](C)[C@@H](CN(C)Cc2ccc(C(=O)Nc4ccccc4N)cc2)O3)cc1	none
CC=Cc1ccc2n(c1=O)C[C@@H]1[C@@H](CO)[C@H](C(=O)NCC3CCCCC3)N(C(=O)CC)[C@H]21 (mixture of isomers)	none (no result: DENV2 CPE, ERAP1 HTS inh)
COc1ccc(CN2C[C@H](C)[C@@H](OC)CN(C)C(=O)c3cc(NC(=O)c4nc5ccccc5s4)ccc3OC[C@@H]2C)cc1	DENV2 CPE 31 (no result: miR-122 sensor)
C[C@@H]1CN([C@H](C)CO)C(=O)CCCn2nncc2CO[C@@H]1CN(C)C(=O)Nc1ccccc1	none
CCCNC(=O)N1CC2(CCN(S(=O)(=O)CC)CC2)c2c([nH]c3cc(OC)ccc23)[C@@H]1CO	DENV2 CPE 31 (no result: miR-122 sensor)
O=C(CSc1nnc(Cn2c(=O)sc3ccccc32)n1-c1ccccc1)NCc1ccco1	CFTR F508del cor 10
O=C(N/N=C/c1ccc(O)cc1O)NC12CC3CC(CC(C3)C1)C2	DENV2 CPE 50.5, GSIS activator 41.3
CCOC(=O)C1=C(C)N(C[C@@H]2CC[C@@H](Cc3ccc4cc(OC)ccc4c3)O2)C(=O)NC1c1ccccc1 (stereo partly specified)	DENV2 CPE 49 (no result: miR-122 sensor)
COC(=O)c1ccc(NS(=O)(=O)c2cc(-c3cc(C)no3)ccc2OC)cc1	none
COCCN(C(=O)Cc1cccs1)C(C(=O)NCc1ccc(OC)cc1)c1ccc(C)cc1 (stereo unspecified)	none (no result: DENV2 CPE, GSIS activator, CFTR F508del cor, ERAP1 HTS inh, E-selectin induc)
Nc1nc(NCc2ccccc2)nc(NCc2ccccc2)c1[N+](=O)[O-]	GSIS activator 46 (no result: DENV2 CPE, CFTR F508del cor, ERAP1 HTS inh, E-selectin induc)
CC(C)NC(=O)Nc1cccc2c1O[C@H](CN(C)C(=O)NC(C)C)[C@@H](C)CN([C@H](C)CO)C2=O	DENV2 CPE inconclusive
C[C@@H]1CN([C@@H](C)CO)C(=O)c2cc(NS(=O)(=O)c3cn(C)cn3)ccc2O[C@@H](C)CCCCO[C@H]1CN(C)Cc1ccncc1	DENV2 CPE 69.9
O=C(C[C@H]1CC[C@H](NC(=O)Cc2ccccn2)[C@@H](CO)O1)NCCc1ccncc1	none (no result: ERAP1 HTS inh)
C[C@@H]1CN([C@@H](C)CO)C(=O)c2cc(NC(=O)c3ccncc3)ccc2O[C@@H](C)CCCCO[C@H]1CN(C)C(=O)NC1CCCCC1	none
CCc1cnc(N2[C@@H](C#N)[C@@H](c3ccccc3C3=CCCC3)[C@@H]2CO)s1	DENV2 CPE 20.4 (no result: miR-122 sensor)
COc1cc(NS(=O)(=O)c2cc3c(cc2C)NC(=O)CO3)cc(OC)c1	miR-122 sensor 101
COc1ccc(C(=O)Nc2ccccc2NC(=O)c2ccc(OC)cc2)cc1	none (no result: GSIS activator, ERAP1 HTS inh, E-selectin induc)
COC(=O)C1=C(C)N(Cc2ccccc2)C(=NCCCCO)N[C@H]1c1cccc(C(F)(F)F)c1	none (no result: GSIS activator, ERAP1 HTS inh)
COc1ccc(NC(=O)N(C)C[C@H]2OCCCC[C@H](C)Oc3ccc(NS(=O)(=O)c4ccc(Cl)cc4)cc3C(=O)N([C@H](C)CO)C[C@@H]2C)cc1	none
COc1ccc2c3c([nH]c2c1)[C@@H](CO)N(C)CC31CCN(C(=O)c2cccnc2)CC1	none (no result: miR-122 sensor, ERAP1 HTS inh)
CCOC(=O)C1=CN(CC)S(=O)(=O)NC1c1ccc(C(F)(F)F)cc1 (stereo unspecified)	none (no result: E-selectin induc)
CCOc1ccc2ccc(OCC)c(/C=N/n3cnnc3)c2c1	GSIS activator 40 (no result: miR-122 sensor)
CCN=C1NC(c2ccc(F)cc2)C(C(=O)OC)=C(C)N1Cc1cccc(C(F)(F)F)c1 (stereo unspecified)	none (no result: miR-122 sensor)
CC(C)NC(=O)N1CCCCN2[C@H](CO)[C@@H](c3ccc(C#CC4CC4)cc3)[C@H]2C1	DENV2 CPE 39
COc1ccc(-c2ccc(SCC(=O)NCC3CCCO3)nn2)cc1OC (stereo unspecified)	GSIS activator 75
Fc1ccc(/C=N/NC(=S)Nc2ccc(Cl)cc2Cl)cc1	CFTR F508del cor 10.1 (no result: miR-122 sensor)
Cc1cccc(N2CCN(S(=O)(=O)c3cc(-c4cc(C)no4)ccc3C)CC2C)c1 (stereo unspecified)	CFTR F508del cor 11.3 (no result: miR-122 sensor)
COc1ccc(C(C)NC(=O)c2ccccc2Cl)cc1OC (stereo unspecified)	DENV2 CPE 64.3 (no result: E-selectin induc)
CCCNC(=O)C[C@@H]1CC[C@@H]2[C@H](COc3ccc(NC(=O)c4cscn4)cc3C(=O)N2C)O1	none (no result: DENV2 CPE, ERAP1 HTS inh)
C[C@H]1CN([C@@H](C)CO)C(=O)Cc2cc(NC(=O)Cn3cnnn3)ccc2O[C@H]1CN(C)Cc1ccncc1	none
COc1cccc(C(=O)Nc2ccc(C(=O)c3ccccc3)cc2)c1	none
COc1cccc(-c2ccc([C@@H]3[C@@H](C#N)N(C(=O)Cc4ccccc4)[C@@H]3CO)cc2)c1	DENV2 CPE 26.3 (no result: miR-122 sensor)
COCC#Cc1ccc2c(c1)O[C@@H](CN(C)S(=O)(=O)c1cccc(OC)c1)[C@@H](C)CN([C@@H](C)CO)S2(=O)=O	none (no result: CFTR F508del cor)
O=C(c1cccs1)N(Cc1ccc(F)cc1)C1CCS(=O)(=O)C1 (stereo unspecified)	none (no result: miR-122 sensor)
CCCCC(=O)N/N=C/c1cc([N+](=O)[O-])ccc1N1CCOCC1	none (no result: DENV2 CPE, CFTR F508del cor, ERAP1 HTS inh, E-selectin induc)
O=S1(=O)CCOCCCN1Cc1ccccc1Br	DENV2 CPE 33 (no result: E-selectin induc)
CO[C@H]1CN(C)C(=O)c2cc(NS(=O)(=O)c3ccc(-c4ccccc4)cc3)ccc2OC[C@H](C)NC[C@@H]1C	DENV2 CPE 23
COc1ccc([C@H]2CC(=O)C=C(c3c(OC)cccc3OC)C2)cc1	CFTR F508del cor 11.3 (no result: miR-122 sensor, GSIS activator)
Cc1cc(C)c(S(=O)(=O)NCCn2ccc3ccccc32)c(C)c1	miR-122 sensor 126 (no result: GSIS activator)
CNC(=O)C[C@H]1CC[C@@H]2[C@H](COc3ccc(NC(=O)c4cscn4)cc3C(=O)N2C)O1	DENV2 CPE 29.3 (no result: ERAP1 HTS inh)
COc1ccc(S(=O)(=O)N(C)C[C@H]2OCCCC[C@H](C)Oc3ccc(NC(=O)Nc4cccc5ccccc45)cc3C(=O)N([C@@H](C)CO)C[C@H]2C)cc1	none
C[C@@H]1CN([C@H](C)CO)C(=O)c2cc(NS(=O)(=O)c3cn(C)cn3)ccc2O[C@@H](C)CCCCO[C@@H]1CN(C)CC1CCCCC1	none
CCCCNC(=O)N(O)C1N(/N=C/c2ccccc2F)C(=S)SC1(C)C (stereo unspecified)	miR-122 sensor 116
